In assay [1] the test system is Saccharomyces cerevisiae. Nature of the assay: Fold resistance, ratio of IC50 for Saccharomyces cerevisiae BY686 expressing ribosomal protein cyh2 and harboring mutation in rpl28 to IC50 Saccharomyces cerevisiae JB503. The class given is functional. In short, it runs like this:
(§1)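 Four isogenic S. cerevisiae strain pairs, each differing only by presence or absence of cyh2, exposed to varying compound concentrations; growth read by optical density; IC50 derived per strain, resistance as ratio between paired strains.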

Assay [2] in a line: Inhibition of [32P]deacetylated phe-tRNA binding to 60S ribosome E-site by footprinting assay.
For assay [3], the system named is MDA-MB-231. Nature of the assay: Anticancer activity against human MDA-MB-231 cells after 24 hrs by [3H]thymidine incorporation assay. The class given is functional, cell-based. In general terms: Uptake of a labelled nucleoside into DNA is a usual measure of proliferation.
Assay [4] has as its target Elongation factor 2 (Homo sapiens) (UniProt P13639). Nature of the assay: Inhibition of eEF2-mediated tRNA translocation assessed as induction of dipeptide accumulation by TLC.
Assay [5] is described as follows: Inhibition of elF4A-mediated renilla luciferase translational activity at 0.02 to 5 uM in presence of CrPV IRES element.
In the next assay the test system is HEK-293T. Nature of the assay: Effect on polyribosome profiling in human HEK293T cells assessed as depletion of polysomes at 50 uM after 30 mins by spectrophotometry. The class given is functional, cell-based. In short, it runs like this:
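HEK 293T cells treated 30 min with compound, then lysed; lysates centrifuged through 15–45% sucrose gradient to give polysome profiles.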

For assay [6], the system named is Saccharomyces cerevisiae. In words: Fold resistance, ratio of IC50 for Saccharomyces cerevisiae BY740 expressing ribosomal protein cyh2 and harboring mutation in rpl28 to IC50 for Saccharomyces cerevisiae […]. The class given is functional. In short, it runs like this: as §1
Assay [7] in a line: Inhibition of elF4A-mediated renilla luciferase translational activity at 200 to 2000 nM in presence of HCV IRES element.
In assay [8] the target is Elongation factor 2 (Homo sapiens) (UniProt P13639). Nature of the assay: Inhibition of eEF2-mediated tRNA translocation assessed as inhibition of phenylalanyl puromycin formation. In short, it runs like this: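 Set up as eEF1A binding assay but with GTP; 5 min at 37°C, compound added to 200 μM final, 5 min at room temperature, then eEF2, puromycin and GTP added; 10 min at 37°C; ethyl acetate-extractable phenylalanyl-puromycin counted by scintillation.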

Assay [9] in a line: Effect on peptidyl transfer assessed as [35S]methionyl-puromycin formation by TLC.
Assay [10] has as its system Saccharomyces cerevisiae. In words: Antimicrobial activity against Saccharomyces cerevisiae J407alpha expressing ribosomal protein cyh2 and harboring mutation in rpl28. Format: functional, organism-based. In short, it runs like this: as §1
The subject of assay [11] is MDA-MB-231. In words: Antiproliferative activity against human MDA-MB-231 cells assessed as incorporation of [3H]thymidine in nuclear DNA at 2.5 uM after 24 hrs by scintillation counting. The class given is functional, cell-based. In short, it runs like this: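 Each of three tumour cell lines incubated with compound at 2.5 μM for 24 h, then [³H]thymidine added to monitor DNA synthesis; initial proliferation screen.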

Activity calls are given as the source filed them. The calls are words filed in the database; no cut-off is given here.

Usually IC50 stands for the concentration that gives 50% inhibition. Low readings indicate inhibition by little substance, high ones a need for much substance.

Regarding `C/C(=C\[C@H](C)C(=O)C[C@H](O)CC1CC(=O)NC(=O)C1)[C@@H]1OC(=O)/C=C/CC/C=C/C=C\[C@@H]1C` [LACTIMIDOMYCIN], the “Ratio IC50” value is given as 10.3 in the assay on Saccharomyces cerevisiae [1] and 20.5 in the assay on Saccharomyces cerevisiae [6]. Further, the inhibition entry in assay [2], in assay [4], in assay [5], in [7] and in assay [8] was “Active” each time. Moreover, the outcome in the assay on MDA-MB-231 [3] and in the assay with HEK-293T was Active. The result (in [9]; in the assay on MDA-MB-231 [11]) was inactive. The molecule further showed an IC50 in the assay on Saccharomyces cerevisiae [10] of 1110 nM.

The values above are taken from ChEMBL document CHEMBL1221230, “Inhibition of eukaryotic translation elongation by cycloheximide and lactimidomycin” (Nat Chem Biol, 2010).
